# Test results: article PMC3611965 (Nuclear medicine and biology, 2012)
# Values joined by “and” are separate entries in the source; they are usually repeats but may differ in a detail not shown here. Equal values may be shown once. Read-outs that look alike come from different tables or passages of the source.
# Legend:
# [1] = molecular target: T1, FAAH (Mus musculus, UniProt O08914); test: in vitro competitive ABPP; assay type: biochemical
# T1 sequence (O08914 1-579): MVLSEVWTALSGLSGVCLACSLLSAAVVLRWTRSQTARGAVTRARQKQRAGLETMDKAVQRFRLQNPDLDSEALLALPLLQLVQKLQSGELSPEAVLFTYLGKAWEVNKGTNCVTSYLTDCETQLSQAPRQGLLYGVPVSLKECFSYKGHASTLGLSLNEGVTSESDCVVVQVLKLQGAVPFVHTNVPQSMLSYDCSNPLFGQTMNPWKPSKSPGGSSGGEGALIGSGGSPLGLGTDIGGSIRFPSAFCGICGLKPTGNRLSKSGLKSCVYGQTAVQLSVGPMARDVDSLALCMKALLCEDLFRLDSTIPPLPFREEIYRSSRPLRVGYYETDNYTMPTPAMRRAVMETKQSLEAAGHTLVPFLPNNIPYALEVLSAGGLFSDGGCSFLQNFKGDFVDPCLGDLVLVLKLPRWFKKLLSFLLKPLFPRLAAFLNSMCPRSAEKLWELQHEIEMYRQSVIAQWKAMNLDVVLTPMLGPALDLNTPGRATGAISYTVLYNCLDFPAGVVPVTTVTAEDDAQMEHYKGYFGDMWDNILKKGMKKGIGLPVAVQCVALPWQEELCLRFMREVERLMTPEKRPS
# Method in brief: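 Wild-type C57Bl/6J mouse brain membrane fractions (1 mg/mL total protein) were preincubated with varying test compound concentrations for 30 min at 37 °C. FP-Rh was then added (50 μM stock in DMSO) for another 30 min at 37 °C. Samples were quenched in SDS loading buffer and run on SDS-PAGE with in-gel fluorescence scanning. IC50 was calculated from band fluorescence.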
# [2] = molecular target: T1, FAAH; test: in vivo competitive ABPP of brains of treated mice; details: C57Bl/6 mice, 10 mg/kg i.p. or p.o., 1 h, gel-based ABPP
# Method in brief: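 Wild-type C57Bl/6J mice got test compound or vehicle (18:1:1 PBS:Emulphor:ethanol) and were killed after 1 h. Half-brains were frozen in liquid N2, washed in cold PBS, dounce-homogenized and sonicated, then spun at 1000×g (10 min, 4 °C) and 145,000×g (45 min, 4 °C) into soluble and membrane fractions. These were diluted to 1 mg/mL and labelled with FP-Rh (30 min, 37 °C) for SDS-PAGE fluorescence profiling.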
# [3] = MDCK passive permeability; assay type: in vitro ADME; details: dog
# [4] = molecular target: MDR1 (Homo sapiens, UniProt P08183); test: MDR1 efflux ratio; assay type: in vitro ADME; details: MDCK-MDR1
# [5] = tested on: FAAH; details: rats; ref [25]; cited from earlier work
# [6] = tested on: FAAH; details: rhesus monkeys; ref [23]; cited from earlier work
# [7] = tested on: FAAH; details: human studies; ref [23]; cited from earlier work
# [8] = log P7.4 measurement; assay type: physicochemical; details: n-octanol/DPBS pH 7.4; measured in quadruplicate
# Method in brief: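 18F-labelled test compound (15–30 μCi) was partitioned between presaturated n-octanol and DPBS (0.1 M, pH 7.4) by vortexing 60 s and centrifuging at 4000 rpm for 2 min. The octanol phase was washed with fresh DPBS three times, then re-partitioned against fresh DPBS in four successive sets. Triplicate aliquots of each phase were gamma-counted. LogP7.4 = log[(octanol counts×20)/DPBS counts].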
# [9] = molecular target: T2, FAAH (Rattus norvegicus, UniProt P97612); test: brain biodistribution of [18F]PF-9811 in rats, baseline and blocked; assay type: in vivo; details: for SUV±standard deviation, Bone: N=2; for SUV±standard deviation, Blood / SUV±standard deviation, Brain stem / SUV±standard deviation, Cerebellum / SUV±standard deviation, Cortex / SUV±standard deviation, Hippocampus / SUV±standard deviation, Hypothalamus / SUV±standard deviation, Liver / SUV±standard deviation, Rest of brain / SUV±standard deviation, Striatum / SUV±standard deviation, Thalamus: N=4
# T2 sequence (P97612 1-579): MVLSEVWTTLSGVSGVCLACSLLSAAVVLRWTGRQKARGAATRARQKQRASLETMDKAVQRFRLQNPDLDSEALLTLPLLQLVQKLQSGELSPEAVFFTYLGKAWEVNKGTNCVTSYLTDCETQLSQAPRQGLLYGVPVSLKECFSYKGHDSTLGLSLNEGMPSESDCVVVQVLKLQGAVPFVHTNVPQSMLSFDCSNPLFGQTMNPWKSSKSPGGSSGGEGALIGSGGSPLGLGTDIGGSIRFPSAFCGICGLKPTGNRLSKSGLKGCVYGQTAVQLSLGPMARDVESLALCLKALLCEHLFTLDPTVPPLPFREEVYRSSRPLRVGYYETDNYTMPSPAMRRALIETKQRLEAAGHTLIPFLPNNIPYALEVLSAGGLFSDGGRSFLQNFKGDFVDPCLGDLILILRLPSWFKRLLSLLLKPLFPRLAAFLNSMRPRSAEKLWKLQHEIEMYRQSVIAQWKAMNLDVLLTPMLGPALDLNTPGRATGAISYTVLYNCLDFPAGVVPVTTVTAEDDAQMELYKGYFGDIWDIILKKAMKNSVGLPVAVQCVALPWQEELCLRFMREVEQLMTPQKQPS
# [10] = molecular target: T2, FAAH; test: dynamic PET imaging in rats, baseline and blocked; assay type: in vivo
# Method in brief: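 Male Sprague–Dawley rats (345±28 g) with jugular vein cannulas, held under ~2% isoflurane/O2 with respiration kept at 45–65 breaths/min and heat-lamp warming. The 18F-labelled test compound was given IV via tail vein (1.5462±0.4130 mCi) and brain scanned dynamically for 90 min in 16 frames. Blocked rats received an FAAH inhibitor 1 mg/kg p.o. 1 h before. Blood and plasma were sampled at 1–90 min. Images were atlas-registered for TACs and SUV.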
# [11] = rats; ref [20],[21]; cited from earlier work
# [12] = molecular target: T2, FAAH; details: cited from earlier work
# [13] = tested on: FAAH relative to other serine hydrolases; details: competitive ABPP; ref [20],[21]; cited from earlier work
# [14] = 10 min, blocked: 4 1 mg/kg oral 1 h prior
# [15] = 10 min post injection, baseline
# [16] = 60 min, blocked: 4 1 mg/kg oral 1 h prior
# [17] = 60 min post injection, baseline
# [18] = 90 min, blocked: 4 1 mg/kg oral 1 h prior
# [19] = 90 min, pretreatment with 4 1 mg/kg p.o.
# [20] = 90 min post injection, baseline
# [21] = biodistribution 90 min, baseline vs blocking
# Chain of MDR1 (P08183 whole entry, species assumed): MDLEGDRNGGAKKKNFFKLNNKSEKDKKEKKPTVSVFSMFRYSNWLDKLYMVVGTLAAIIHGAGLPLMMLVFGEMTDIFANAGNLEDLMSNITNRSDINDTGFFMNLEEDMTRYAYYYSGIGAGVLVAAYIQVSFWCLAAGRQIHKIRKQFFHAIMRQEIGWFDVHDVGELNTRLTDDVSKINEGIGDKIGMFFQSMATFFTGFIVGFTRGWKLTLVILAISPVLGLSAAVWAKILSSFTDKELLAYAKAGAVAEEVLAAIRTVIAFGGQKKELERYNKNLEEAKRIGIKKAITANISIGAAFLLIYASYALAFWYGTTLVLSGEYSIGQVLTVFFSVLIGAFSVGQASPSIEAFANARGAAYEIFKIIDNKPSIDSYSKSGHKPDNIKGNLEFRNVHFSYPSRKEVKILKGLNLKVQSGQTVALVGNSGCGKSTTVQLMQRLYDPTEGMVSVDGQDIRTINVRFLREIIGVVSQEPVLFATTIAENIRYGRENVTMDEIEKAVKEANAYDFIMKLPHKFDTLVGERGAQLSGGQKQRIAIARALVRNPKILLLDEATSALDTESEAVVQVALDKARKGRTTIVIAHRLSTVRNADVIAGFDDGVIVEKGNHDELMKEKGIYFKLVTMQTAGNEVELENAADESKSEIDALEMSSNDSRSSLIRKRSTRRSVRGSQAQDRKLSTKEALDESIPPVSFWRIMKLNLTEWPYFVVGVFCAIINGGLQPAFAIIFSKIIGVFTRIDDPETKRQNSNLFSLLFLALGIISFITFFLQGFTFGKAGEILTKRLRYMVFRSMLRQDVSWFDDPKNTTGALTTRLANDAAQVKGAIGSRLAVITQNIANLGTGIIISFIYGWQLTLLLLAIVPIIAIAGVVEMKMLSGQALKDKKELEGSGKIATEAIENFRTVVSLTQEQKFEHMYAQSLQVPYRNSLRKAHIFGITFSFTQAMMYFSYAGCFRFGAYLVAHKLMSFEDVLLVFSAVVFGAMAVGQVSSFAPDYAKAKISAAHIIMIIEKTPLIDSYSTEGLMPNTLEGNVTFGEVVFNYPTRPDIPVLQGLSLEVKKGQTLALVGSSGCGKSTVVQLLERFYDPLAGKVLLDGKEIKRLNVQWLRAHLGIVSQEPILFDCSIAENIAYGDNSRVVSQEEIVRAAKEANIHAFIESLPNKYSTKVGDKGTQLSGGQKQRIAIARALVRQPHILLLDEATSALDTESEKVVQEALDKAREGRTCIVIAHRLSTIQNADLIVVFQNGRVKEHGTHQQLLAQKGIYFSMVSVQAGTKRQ
structure (smiles),measurement,setting,value
"O=C(Nc1cccnn1)N1CCC(=Cc2cccc(Oc3ccc(OCCF)cn3)c2)CC1 [PF-9811, 4-(3-((5-(2-fluoroethoxy)pyridin-2-yl)oxy)benzylidene)-N-(pyridazin-3-yl)piperidine-1-carboxamide]",IC50,[1],16 nM
same,fold less potent than parent 4,"[1]; FAAH, competitive ABPP, mouse brain proteome",5 fold
same,FAAH inhibition in brain in vivo,[2],completely inhibited
same,off-targets among brain serine hydrolases in vivo,[2],no detectable off-targets
same,Papp A→B,[3],18.2 ×10⁻⁶ cm/s
same,efflux ratio,[4],2.52
O=[11C](NC1CCCCC1)Oc1ccc(O)c(-c2ccccc2)c1 [[^11 C]-CURB],brain uptake,[5],good brain uptake
CN(C)C(=O)[C@H]1C[C@@H]1c1ccc(-c2ncn([11CH3])c2Sc2ccc(Cl)cn2)cc1 [[^11 C]MK-3168],brain uptake (PET),[6],"Heterogeneous, specific brain uptake"
same,brain uptake (PET),[7],high brain uptake
O=C(Nc1cccnn1)N1CCC(=Cc2cccc(Oc3ccc(OCC[18F])cn3)c2)CC1 [[^18F]PF-9811],logP7.4,[8],3.14±0.02 and 3.14
same,"SUV±standard deviation, Bone",[9]; [14],0.332±0.010 SUV
same,"SUV±standard deviation, Blood",[9]; [14],1.031±0.069 SUV
same,"SUV±standard deviation, Brain stem",[9]; [14],0.313±0.011 SUV
same,"SUV±standard deviation, Cerebellum",[9]; [14],0.291±0.008 SUV
same,"SUV±standard deviation, Cortex",[9]; [14],0.265±0.014 SUV
same,"SUV±standard deviation, Hippocampus",[9]; [14],0.282±0.014 SUV
same,"SUV±standard deviation, Hypothalamus",[9]; [14],0.351±0.024 SUV
same,"SUV±standard deviation, Liver",[9]; [14],7.725±0.701 SUV
same,"SUV±standard deviation, Rest of brain",[9]; [14],0.294±0.018 SUV
same,"SUV±standard deviation, Striatum",[9]; [14],0.309±0.028 SUV
same,"SUV±standard deviation, Thalamus",[9]; [14],0.304±0.020 SUV
same,"SUV±standard deviation, Bone",[9]; [15],0.180±0.001 SUV
same,"SUV±standard deviation, Blood",[9]; [15],0.224±0.070 SUV
same,"SUV±standard deviation, Brain stem",[9]; [15],0.319±0.029 SUV
same,"SUV±standard deviation, Cerebellum",[9]; [15],0.666±0.017 SUV
same,"SUV±standard deviation, Cortex",[9]; [15],0.596±0.030 SUV
same,"SUV±standard deviation, Hippocampus",[9]; [15],0.579±0.018 SUV
same,"SUV±standard deviation, Hypothalamus",[9]; [15],0.410±0.027 SUV
same,"SUV±standard deviation, Liver",[9]; [15],14.179±3.336 SUV
same,"SUV±standard deviation, Rest of brain",[9]; [15],0.471±0.038 SUV
same,"SUV±standard deviation, Striatum",[9]; [15],0.427±0.021 SUV
same,"SUV±standard deviation, Thalamus",[9]; [15],0.382±0.051 SUV
same,"SUV±standard deviation, Bone",[9]; [16],0.391±0.088 SUV
same,"SUV±standard deviation, Blood",[9]; [16],0.747±0.191 SUV
same,"SUV±standard deviation, Brain stem",[9]; [16],0.264± 0.076 SUV
same,"SUV±standard deviation, Cerebellum",[9]; [16],0.248± 0.076 SUV
same,"SUV±standard deviation, Cortex",[9]; [16],0.219±0.068 SUV
same,"SUV±standard deviation, Hippocampus",[9]; [16],0.233±0.076 SUV
same,"SUV±standard deviation, Hypothalamus",[9]; [16],0.260± 0.088 SUV
same,"SUV±standard deviation, Liver",[9]; [16],4.488±1.343 SUV
same,"SUV±standard deviation, Rest of brain",[9]; [16],0.239±0.071 SUV
same,"SUV±standard deviation, Striatum",[9]; [16],0.255±0.082 SUV
same,"SUV±standard deviation, Thalamus",[9]; [16],0.251±0.074 SUV
same,"SUV±standard deviation, Bone",[9]; [17],0.133±0.058 SUV
same,"SUV±standard deviation, Blood",[9]; [17],0.063±0.012 SUV
same,"SUV±standard deviation, Brain stem",[9]; [17],0.331±0.041 SUV
same,"SUV±standard deviation, Cerebellum",[9]; [17],0.751±0.094 SUV
same,"SUV±standard deviation, Cortex",[9]; [17],0.674±0.109 SUV
same,"SUV±standard deviation, Hippocampus",[9]; [17],0.673±0.118 SUV
same,"SUV±standard deviation, Hypothalamus",[9]; [17],0.426± 0.045 SUV
same,"SUV±standard deviation, Liver",[9]; [17],17.346±4.789 SUV
same,"SUV±standard deviation, Rest of brain",[9]; [17],0.555±0.081 SUV
same,"SUV±standard deviation, Striatum",[9]; [17],0.441±0.073 SUV
same,"SUV±standard deviation, Thalamus",[9]; [17],0.374±0.045 SUV
same,"SUV±standard deviation, Bone",[9]; [18],0.472±0.133 SUV
same,"SUV±standard deviation, Blood",[9]; [18],0.703±0.117 SUV
same,"SUV±standard deviation, Brain stem",[9]; [18],0.246± 0.050 SUV
same,"SUV±standard deviation, Cerebellum",[9]; [18],0.249± 0.065 SUV
same,"SUV±standard deviation, Cortex",[9]; [18],0.216±0.055 SUV
same,"SUV±standard deviation, Hippocampus",[9]; [18],0.234±0.061 SUV
same,"SUV±standard deviation, Hypothalamus",[9]; [18],0.257±0.079 SUV
same,"SUV±standard deviation, Liver",[9]; [18],4.165±0.664 SUV
same,"SUV±standard deviation, Rest of brain",[9]; [18],0.231±0.055 SUV
same,"SUV±standard deviation, Striatum",[9]; [18],0.240±0.065 SUV
same,"SUV±standard deviation, Thalamus",[9]; [18],0.238±0.058 SUV
same,increase in signal in the blood on blocking,[9]; [19],12 fold
same,reduction of signal in the liver on blocking,[9]; [19],74%
same,"SUV±standard deviation, Bone",[9]; [20],0.159±0.001 SUV
same,"SUV±standard deviation, Blood",[9]; [20],0.061±0.009 SUV
same,"SUV±standard deviation, Brain stem",[9]; [20],0.391± 0.040 SUV
same,"SUV±standard deviation, Cerebellum",[9]; [20],0.857±0.144 SUV
same,"SUV±standard deviation, Cortex",[9]; [20],0.789±0.096 SUV
same,"SUV±standard deviation, Hippocampus",[9]; [20],0.770±0.126 SUV
same,"SUV±standard deviation, Hypothalamus",[9]; [20],0.545±0.126 SUV
same,"SUV±standard deviation, Liver",[9]; [20],16.116±4.670 SUV
same,"SUV±standard deviation, Rest of brain",[9]; [20],0.612±0.088 SUV
same,"SUV±standard deviation, Striatum",[9]; [20],0.573±0.081 SUV
same,"SUV±standard deviation, Thalamus",[9]; [20],0.544± 0.063 SUV
same,"specific to non-specific binding ratio, cerebellum",[9]; [21],2.4
same,"specific to non-specific binding ratio, cortex",[9]; [21],2.6
same,"specific to non-specific binding ratio, hippocampus",[9]; [21],2.3
same,uptake in rat brain (SUV),"[9]; biodistribution, 90 min, baseline",~0.8 SUV
same,defluorination (as determined by bone uptake),[9]; rats,minimal
same,"decreased uptake in blocking experiments, hippocampus","[10]; PET, end of 90 min, 4 1 mg/kg p.o. 1 h prior",~40%
same,"PET uptake (SUV), hippocampus and cortex","[10]; baseline, 90 min",~0.8 SUV
O=C(Nc1cccnn1)N1CCC(=Cc2cccc(Oc3ccc(C(F)(F)F)cn3)c2)CC1 [compound 4],oral bioavailability,[11],88%
same,FAAH inhibition at blocking dose,"[12]; p.o. 1.0 mg/kg, ref [20]",fully inhibit
same,"duration of sustained inhibition of brain FAAH activity, maximal elevations of brain AEA and efficacy in rat models of acute inflammatory pain","[12]; single oral administration 1 mg/kg, ref [15],[20]",at least 24 h
same,selectivity for FAAH relative to other serine hydrolases,[13],exquisite selectivity
